Assay outcomes as filed in PubChem BioAssay.
Hits are enriched below; roughly 2.4% of the tested compounds scored in any of these assays.
MMP-13 inhibitor: MMP13 (human) collagenase inhibition; 65,000 compounds, 0.07% hits; inhibition, % at 4 µM; P45452; MMP-13 fTHP FRET cleavage, Mca fluorescence;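 active = inhibition above the mean of compound-free control plate wells plus 3 SD, cut at about 14% in these data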;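 note: 0% = DMSO wells and 100% = wells with reference MMP-13 inhibitor after basal subtraction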
E coli RNAP: Escherichia coli RNA polymerase inhibition | P0A8V2 | E. coli RNA polymerase, fluorescence transcription assay | inhibition, %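 (tested at 10 µM)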 | 62,000 compounds, 0.2% hits; in the data active = inhibition above about 20%;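 note: 0% = enzyme without compound and 100% = no enzyme blank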
SF-1 act: SF-1 (human) activation; 65,000 compounds, 1.9% hits; AID 522; Q13285; activation, % at 10 µM; CHO-K1 Gal4-SF-1 LBD luciferase reporter; % increase over DMSO SF-1-specific signal;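 active = activation above the mean activation of all tested compounds plus 3 SD, cut at about 50% in these data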
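Test system: CHO-K1 cells with Gal4–hSF-1 LBD chimera plus Gal4-driven luciferase; Input: 4,000 cells/well; Compound: 10 µM only; Times: 20 h compound treatment, 37 °C; Measured by: steady-glow luciferase luminescence, read after 15 min reagent incubation; Measure: percent activation versus DMSO; Control set: DMSO and mock-transfected background; Replicates: one test per compound.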
AP ELISA ortho: alternative pathway complement inhibition, orthogonal assay; 62,000 compounds, 0.08% hits; Human serum alternative complement pathway, LPS-coated ELISA, C3 deposition; tested in compound mixtures; inhibition, % at 5 µM;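 active = inhibition above 30% in each of the two pooled mixtures holding the compound, so the lower value exceeds 30%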;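 note: 0% = serum in Mg-EGTA without compound and 100% = EDTA serum blank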
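Test system: human serum alternative complement pathway, C3 deposition on LPS-coated wells; also added: Plate-bound LPS; doses: 5 µM per compound in ten-compound mixtures; schedule: 1 h at 37 °C; detection: Anti-C3 ELISA, OD 450 nm; evaluation: percent inhibition of C3 deposition onto LPS; repeats: two pool placements per compound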
RORA act: activators of human nuclear receptor RORA; CHO-K1 Gal4-RORA LBD luciferase reporter, luminescence; percent increase over mock-subtracted basal signal; activation, % at 10 µM; 65,000 compounds, 1.5% hits; AID 560;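 active = activation above the mean of all tested compounds plus 3 SD, cut at about 49% in these data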;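 note: 0% = DMSO-treated RORA cells and 100% = added signal equal to DMSO minus mock-transfected cells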
HePTP inh: blocks human HePTP tyrosine phosphatase | 110,000 compounds, 0.64% hits | inhibition, % at 20 µM | recombinant HePTP phosphatase activity, OD absorbance; in the data active = inhibition above about 50%;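 note: plate controls were vehicle for no effect and reference inhibitor for full effect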
Target sequence (P35236 whole entry, looked up): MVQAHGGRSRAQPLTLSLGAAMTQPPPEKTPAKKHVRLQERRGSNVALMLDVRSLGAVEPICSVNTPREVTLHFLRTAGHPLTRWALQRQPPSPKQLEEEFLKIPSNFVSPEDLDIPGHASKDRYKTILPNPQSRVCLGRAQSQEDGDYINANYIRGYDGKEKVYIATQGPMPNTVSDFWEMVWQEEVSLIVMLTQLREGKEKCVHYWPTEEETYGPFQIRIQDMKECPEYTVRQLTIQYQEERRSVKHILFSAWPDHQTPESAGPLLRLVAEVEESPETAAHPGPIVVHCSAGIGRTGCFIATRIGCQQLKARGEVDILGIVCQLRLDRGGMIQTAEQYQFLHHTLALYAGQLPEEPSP
* = called active by the depositor; . = no result shown; ! = repeats disagree.

SMILES	MMP-13 inhibitor	E coli RNAP	SF-1 act	AP ELISA ortho	RORA act	HePTP inh
CC(C)(C)n1ncc2c(=O)n(CC(=O)c3ccccc3)cnc21	9.3	8.1	93.4*	6.9	54.9*	13.8
CC(=O)Nc1cc2nn(-c3ccccc3)nc2cc1Cl	-104.2	1.5	10.7	0.3	13.3	5.1
CN(C)S(=O)(=O)c1cccc(C(=O)Nc2ccc(Cl)cn2)c1	0.0	3.7	65.0*	1.1	18.1	1.3
COc1cccc(C(=O)Nc2cccc(-c3cn4ccccc4n3)c2)c1	.	.	.	.	.	10.2
c1ccc(OCCOc2ncnc3sccc23)cc1	1.0	5.4	52.6*	5.2	38.8	-3.3
Cc1ccc(C(=O)Nc2cccc3nsnc23)cc1	.	.	.	.	.	-14.1
COc1ccc(-c2nnc(SC(C)C(=O)Nc3ccc4c(c3)OCCO4)o2)cc1 (configuration not stated)	-6.4	4.0	49.6*	5.1	25.3	-1.4
Cc1ccc(-c2nnc(-c3cccc(Br)c3)o2)cc1	-3.7	13.6	39.9	-5.7	18.1	-4.0
Nc1cc(N)nc(SCCOc2ccccc2)n1	2.4	-0.1	6.5	13.1	14.2	4.7
CCOc1cc(OCC)cc(C(=O)Nc2cccc(C(F)(F)F)c2)c1	.	.	.	.	.	1.9
O=C(NNc1ccccc1)c1ccccc1Cl	.	.	.	.	.	-17.7
Cc1nc(-c2ccccc2)nc2[nH]c(C(C)C)cc(=O)c12	2.3	6.5	-4.4	4.6	21.7	7.8
O=[N+]([O-])c1cccc2c1NC(c1ccccc1F)C1CC=CC21 (configuration not stated)	.	.	.	.	.	-1.1
O=C(c1ccccc1)N1CCN(c2cc(N3CCOCC3)c(F)cc2[N+](=O)[O-])CC1	.	.	.	.	.	5.8
C=CCSc1nncn1/N=C/c1ccc(OC)cc1	0.4	3.4	83.3*	-4.8	90.8*	-8.4
COc1ccccc1OCC(=O)Nc1cccc(-c2nc3ccccc3o2)c1	-3.7	-5.2	61.4*	0.0	19.6	12.5
COC(=O)C1=C(C)N(CCc2ccc(OC)c(OC)c2)C(=O)C1	.	.	.	.	.	96.5*
O=C(Nc1ncc(Cc2ccc(Cl)cc2Cl)s1)c1ccccc1Br	.	.	.	.	.	-0.5
Cc1ccc2c(COC(=O)C3=COCCO3)cc(=O)oc2c1	-5.1	2.0	67.3*	-1.2	38.0	-9.9
O=C(c1ccc(Cl)cc1Cl)N1CCN(c2ccc(Cl)cc2)CC1	.	.	.	.	.	-22.1
O=C(/C=C/c1ccco1)Nc1cc(Cl)ccc1Cl	.	.	.	.	.	54.9*
CC(C)(C)NCCOc1cccc(Cl)c1Cl	.	.	.	.	.	-1.2
Cc1cc(C)c2nc3s/c(=C\c4ccc(-c5ccc(Cl)c(C(=O)O)c5)o4)c(=O)n3c2c1	.	.	.	.	.	89.7*
Nc1ccc2oc(-c3ccccn3)nc2c1	2.4	2.7	36.0	11.8	22.7	-6.6
COC(=O)C1=C(C)N(CCc2ccc(OC)cc2)C(=O)C1	3.6	1.8	-1.6	7.8	-6.4	-6.2
SMILES	MMP-13 inhibitor	E coli RNAP	SF-1 act	AP ELISA ortho	RORA act	HePTP inh
Fc1ccccc1CSc1nnc(-c2cccs2)o1	-3.6	12.4	92.0*	6.0	50.3*	12.6
Cc1c(-c2ccc(Cl)cc2Cl)nc2ccccc2c1C(=O)NCc1ccc2c(c1)OCO2	.	.	.	.	.	103.3*
CCN(CC)c1ccc(NC(=O)c2cccc(C)c2OC)c(C)c1	3.8	4.8	65.6*	17.4	72.8*	2.7
O=c1oc2ccccc2cc1-c1cn2cccnc2n1	-29.4	-2.3	36.5	-7.3	55.0*	-9.6
Cc1cc(C(=O)CSc2nnnn2-c2ccccc2)c(C)n1CC1CCCO1 (configuration not stated)	3.5	10.1	68.3*	-27.4	45.0	-0.9
O=C(CC(=O)N1CCN(c2ccccn2)CC1)Nc1ccc2nc3n(c(=O)c2c1)CCCCC3	-1.0	3.3	0.8	7.0	5.0	7.8
Cc1cc(C)n(-c2nc3ccccc3nc2Nc2ccc3c(c2)OCO3)n1	-3.6	-0.9	-34.9	3.2	20.3	-8.1
Cc1cccc(/N=C/c2c(O)[nH]c3ccccc23)n1	1.4	11.3	102.7*	-6.5	85.9*	1.3
COc1c(Br)cc(Br)cc1/C=N/NC(=O)COc1ccccc1[N+](=O)[O-]	.	.	.	.	.	11.6
CC(C)(C)n1ncc2c(=O)n(CC(=O)Nc3ccccc3)cnc21	-0.7	20.4	8.0	10.2	-3.0	1.8
COC(=O)C1=NN(C(=O)c2cccc(Br)c2)C(O)(c2ccc(Cl)cc2)C1 (configuration not stated)	.	.	.	.	.	-10.3
CCOc1ccc(/C=C2\N=C(c3ccccc3Br)OC2=O)cc1	.	.	.	.	.	9.0
CN(C(=O)c1ccccn1)c1nnc(-c2cnccn2)s1	3.7	7.0	69.9*	14.2	44.5	4.0
Cc1ccc2nc(C(F)OC(F)(F)F)[nH]c2c1 (configuration not stated)	0.3	4.5	-10.5	2.6	-7.1	6.8
O=C(Nc1nc2c(s1)CCCC2)c1ccc2ncsc2c1	4.6	7.6	38.5	4.2	50.4*	-1.7
O=C(COc1ccc2ccccc2c1)Nc1cc(Cl)cc(Cl)c1	.	.	.	.	.	0.5
O=C(O)CC(CC(=O)O)c1ccccc1[N+](=O)[O-]	.	.	.	.	.	3.0
C=CCNC(=O)c1ccc(C(C)(C)C)cc1	.	.	.	.	.	-14.9
Nc1sc(=S)nc2sc3c(c12)CCN(Cc1ccccc1)C3	.	.	.	.	.	9.1
CCC(C)N1CC(O)=C(c2nc3ccccc3[nH]2)C1=N (configuration not stated)	7.1	0.2	43.2	17.7	15.2	3.2
CCOc1cc(-c2nc3ccccc3c(=O)[nH]2)cc(Br)c1O	.	.	.	.	.	1.4
O=C(CSc1ncn(-c2ccccc2)n1)c1ccc(Cl)cc1	.	.	.	.	.	6.0
Nc1nonc1-c1noc(COc2ccccc2Cl)n1	1.9	-0.5	68.6*	16.7	87.9*	9.2
COCc1nc(-c2ccc(-c3ccc(OC)cc3)nc2OC)no1	-269.6	-5.2	12.3	9.2	49.3*	4.2
O=[N+]([O-])c1cccc2c1NC(c1ccc(F)cc1)C1CC=CC21 (configuration not stated)	.	.	.	.	.	6.8
SMILES	MMP-13 inhibitor	E coli RNAP	SF-1 act	AP ELISA ortho	RORA act	HePTP inh
O=C(NCCN1C(=O)C2C3C=CC(C3)C2C1=O)Nc1cccnc1 (configuration not stated)	4.9	3.1	-16.1	14.9	-16.7	2.1
CCOC(=O)c1ccc2nc(NC(=O)C(C)C)sc2c1	3.0	18.9	43.3	11.3	68.1*	7.5
CCN(CC)C(=O)Oc1ccc2c(=O)c(-c3ccccc3)coc2c1	0.6	-6.2	8.3	11.5	82.4*	-1.7
CC(=O)NC1Sc2ccccc2N=C1c1ccccc1 (configuration not stated)	-3.8	9.2	59.2*	-4.3	41.9	-4.2
CC(Oc1cccc(Cl)c1)C(=O)Nc1ccccc1C(=O)N1CCCCCC1 (configuration not stated)	.	.	.	.	.	-13.4
CC(=O)N1CCN(c2cc(N3CCC(C)CC3)c(F)cc2[N+](=O)[O-])CC1	.	.	.	.	.	0.2
CCc1ccc(O)c(N=Cc2ccccc2O)c1	2.5	27.4*	-15.8	18.8	-25.2	5.0
